Data on one compound can be found in publication PMC10150721 (Journal of Medicinal Chemistry, 2023).

In one experiment the test system is class-IIa HDAC. It counts as cell-based. As to conditions: HT-29 cells. The procedure, abridged:
(§1)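 HT-29 cells were grown in DMEM with 10% FBS at 37 °C and 5% CO2, then trypsinised and washed into RPMI without phenol red containing 0.1% FBS. They were seeded at 200 000 cells/well overnight. Substrate was 100 μM Boc-Lys-TFA for class-IIa or 200 μM Boc-Lys-Ac for class-I/IIb, incubated 3 h at 37 °C. Trypsin developer with tween 80 then lysed the cells over 1 h; fluorescence read at ex 360/em 460 nm.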

For another experiment, the system named is class-I/IIb HDAC. It counts as cell-based. To be noted: HT-29 cells. The procedure, abridged:
as §1

Where [1] appears, read: screened at 1.0 and 10.0 µM side-by-side with SAHA and NT160.

With `O=C(O)c1ccc(-c2noc(C(F)(F)F)n2)cc1` [compound 1, 4-(5-(trifluoromethyl)-1,2,4-oxadiazol-3-yl)benzoic acid], in the experiment on class-IIa HDAC (setting [1]), the “Inhibition of class-IIa HDAC activity” value is ~10%. Further, the IC50 in the experiment with class-IIa HDAC (read-out: IC50, class-IIa HDAC) is > 10 µM; in the experiment on class-I/IIb HDAC (read-out: IC50, class-I/IIb HDAC), > 10 µM. For the same compound, the “Inhibition of class-I, class-IIb HDAC activities” value with class-I/IIb HDAC (setting [1]) was ~10%.
